Measurements of several laboratories.
Compare with care: the assays were run in different laboratories.
EGFR L858R: Epidermal growth factor receptor (EGFR, Homo sapiens, UniProt P00533, L858R)
EGFR: Epidermal growth factor receptor (EGFR, Homo sapiens, UniProt P00533)
EGFR del746-750: Epidermal growth factor receptor (EGFR, Homo sapiens, UniProt P00533, del746-750)
EGFR T790M: Epidermal growth factor receptor (EGFR, Homo sapiens, UniProt P00533, T790M)
EGFR del752-759: Epidermal growth factor receptor (EGFR, Homo sapiens, UniProt P00533, del752-759)
EGFR G719S: Epidermal growth factor receptor (EGFR, Homo sapiens, UniProt P00533, G719S)
EGFR del747-750/T751S: Epidermal growth factor receptor (EGFR, Homo sapiens, UniProt P00533, del747-750/T751S)

For `O=C(c1ccc(Nc2ncc(Cl)c(-c3cc4ccccc4s3)n2)cc1)N1CCC(N2CCCC2)CC1`, the remaining binding was 81% (EGFR L858R; binding, competition with immobilised ligand; 1 µM).
With `F[C@@H]1CCN(c2nccc(-c3cnn4ncccc34)n2)C1` the remaining binding was 89% (EGFR L858R; binding; 1 µM).
`Nc1ncc2c(n1)-c1c([nH]c3ccc(C#CC4CC4)cc13)CCCC2` gave a remaining binding of 80% (EGFR; binding, competition with immobilised ligand; 1 µM).
With `O=C(NCCCN1CCOCC1)c1ccc(Nc2ncc(Cl)c(-c3ccc(Cl)s3)n2)cc1` the remaining binding was 98% (Epidermal growth factor receptor (EGFR, Homo sapiens, UniProt P00533, del747-752/P753S); binding, competition with immobilised ligand; 1 µM).
With `CN(C)c1nccc(-c2cnc3ncccn23)n1` the remaining binding was 90% (Epidermal growth factor receptor (EGFR, Homo sapiens, UniProt P00533, L861Q); binding; 1 µM).
`CCN1CCN(Cc2ccc(C(=O)Nc3ccc(C)c(Oc4ccc5c(c4)CC(=O)N5)c3)cc2C(F)(F)F)CC1` has a remaining binding of 100% (Epidermal growth factor receptor (EGFR, Homo sapiens, UniProt P00533, G719C); binding, competition with immobilised ligand; 1 µM).
`O=C(c1ccc(Nc2ncc(Cl)c(-c3ccc(Cl)s3)n2)cc1)N1CCC(N2CCCC2)CC1` has a remaining binding of 86% (EGFR; binding, competition with immobilised ligand; 1 µM).
`COc1cnc(Nc2cccc(S(N)(=O)=O)c2)nc1N1CCN(c2ccccc2)CC1` has a remaining binding of 90% (EGFR del746-750; binding, competition with immobilised ligand; 1 µM).
With `N[C@@H]1CCN(c2nccc(-c3cnn4ncccc34)n2)C1` the remaining binding was 100% (EGFR T790M; binding; 1 µM).
For `O=C(c1ccc(Nc2nccc(-c3cc4ccccc4s3)n2)cc1)N1CCC(N2CCCC2)CC1`, the remaining binding was 100% (Epidermal growth factor receptor (EGFR, Homo sapiens, UniProt P00533, A750P/del747-749); binding, competition with immobilised ligand; 1 µM).
For `COc1cnc(Nc2cccc(S(N)(=O)=O)c2)nc1N1CCN(c2ccccc2)C(=O)C1`, the remaining binding was 96% (EGFR del746-750; binding, competition with immobilised ligand; 1 µM).
`CN(C)c1ncc(F)c(-c2cnn3ncccc23)n1` has a remaining binding of 100% (EGFR del746-750; binding; 1 µM).
`c1ccc(N2CCN(Cc3nc4ccccc4[nH]3)CC2)nc1` gave a remaining binding of 100% (EGFR L858R; cell-free assay, competition with immobilised ligand; 1 µM).
`CNC(=O)[C@@H]1CC[C@@H](n2c(-c3ccc4cnccc4c3)nc3ccc(C(=O)NCc4cccc(C(N)=O)c4)cc32)C1` has a remaining binding of 91% (EGFR del752-759; binding, competition with immobilised ligand; 1 µM).
The remaining binding of `CC(C)CC(=O)N1CCc2nc(-c3ccc(Br)cc3)nc(N(C)Cc3ccccc3)c2C1` is reported as 100% (EGFR del746-750; cell-free assay, competition with immobilised ligand; 0.1 µM).
`Cc1cnc(Nc2ccc(C(=O)N3CCC(N4CCCC4)CC3)cc2)nc1-c1cc2ccccc2s1` gave a remaining binding of 83% (EGFR; binding, competition with immobilised ligand; 1 µM).
`Nc1cnc(N2CCc3cc(S(=O)(=O)Nc4c(F)cc(Cl)cc4F)cc(N4CCCC4=O)c32)nc1` gave a remaining binding of 82% (EGFR; cell-free assay, competition with immobilised ligand; 1 µM).
`C[C@@H]1CCN(c2nccc(-c3cnn4ncccc34)n2)C1` has a remaining binding of 93% (EGFR L858R; binding; 1 µM).
`COc1ccc2c(c1)O[C@H](c1ccc(OC)c(OC)c1)C[C@@H]2NC(=O)C1(c2ccc3c(c2)OC(F)(F)O3)CC1` has a remaining binding of 99% (EGFR G719S; cell-free assay, competition with immobilised ligand; 1 µM).
For `O=C(NCCCN1CCOCC1)c1ccc(Nc2nccc(-c3cc4ccccc4s3)n2)cc1`, the remaining binding was 100% (EGFR del747-750/T751S; binding, competition with immobilised ligand; 1 µM).
`C[C@@H]1CN(c2cc(-c3nn(C)c4ccc(OC5(C)CC5)cc34)ncn2)C[C@H](C)O1` has a remaining binding of 95% (EGFR L858R; cell-free assay, competition with immobilised ligand; 1 µM).
For `CC1CCCN1c1nccc(-c2cnn3ncccc23)n1` (stereo not shown), the remaining binding was 100% (EGFR G719S; binding; 1 µM).
`O=C(N[C@H]1CCCCC/C=C\C2C[C@@]2(C(=O)O)NC(=O)[C@@H]2C[C@@H](Oc3ccncc3)CN2C1=O)OC1CCCC1` (stereo partly shown) gave a remaining binding of 78% (EGFR del746-750; cell-free assay, competition with immobilised ligand; 1 µM).
With `c1cncc(-c2cccc(Nc3nccc(NC4CCCCC4)n3)c2)c1` the remaining binding was 33% (EGFR T790M; binding, competition with immobilised ligand; 10 µM).
With `COc1cc(-c2cn(C3CCc4ccccc4N(CC(F)(F)F)C3=O)nn2)ccc1-n1ccc(C)n1` (stereo not shown) the remaining binding was 59% (EGFR T790M; cell-free assay, competition with immobilised ligand; 1 µM).
With `O=C(NCC1CCOCC1)c1n[nH]cc1NC(=O)c1c(F)cccc1F` the remaining binding was 100% (EGFR del752-759; binding, competition with immobilised ligand; 1 µM).
`CN(C)c1ncnc(-c2ccc3nc(Nc4cc(CN5CCN(C(=O)CC(F)(F)F)CC5)ccn4)[nH]c3c2)c1Cl` gave a remaining binding of 88% (EGFR del747-750/T751S; cell-free assay, competition with immobilised ligand; 1 µM).
For `O=C(Nc1c[nH]nc1C(=O)NC1CCNCC1)c1cc(F)cc(F)c1`, the remaining binding was 90% (EGFR L858R; binding, competition with immobilised ligand; 1 µM).
